From ChEMBL document CHEMBL5058577, “EUbOPEN Chemogenomics Library 2 (Multiplex)” (2022)

Tested on: U2OS
Assay: Multiplex assay against U2OS
Type: toxicity, cell-based
Conditions: human
Summary of the method: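 On a CQ1 microscope at 37°C and 5% CO2, live cells were imaged after compound addition. They had been stained at seeding with Hoechst33342, BioTracker Green Microtubule Cytoskeleton Dye, MitoTracker Red and Annexin V Alexa Fluor 680. CellPathfinder machine-learning gating assigned cells to Hoechst high-intensity objects or normal cells, normal cells to healthy, pyknosed or fragmented nuclei, and pyknosed cells to mitotic or apoptotic. Tubulin, mitochondrial-mass and membrane-permeability phenotypes are per cents of healthy-nucleus cells.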

[1] = 12 h, 1 µM, compound concentration 1 uM, replicate 1
[2] = 12 h, 1 µM, compound concentration 1 uM, replicate 2
[3] = 12 h, 10 µM, compound concentration 10 uM, replicate 1
[4] = 12 h, 10 µM, compound concentration 10 uM, replicate 2
[5] = 24 h, 1 µM, compound concentration 1 uM, replicate 1
[6] = 24 h, 1 µM, compound concentration 1 uM, replicate 2
[7] = 24 h, 10 µM, compound concentration 10 uM, replicate 1
[8] = 24 h, 10 µM, compound concentration 10 uM, replicate 2
[9] = 48 h, 1 µM, compound concentration 1 uM, replicate 1
[10] = 48 h, 1 µM, compound concentration 1 uM, replicate 2
[11] = 48 h, 10 µM, compound concentration 10 uM, replicate 1
[12] = 48 h, 10 µM, compound concentration 10 uM, replicate 2

Compound: Cc1ccc(F)cc1C(=O)Nc1ccc(C(=O)N2Cc3cccn3Cc3ccccc32)c(Cl)c1 [LIXIVAPTAN]
- Population Apoptotic (%) [1]: 69%
- Population Fragmented Nuclei (%) [1]: 32%
- Population Healthy Nuclei (%) [1]: 55%
- Population Hoechst High Intensity Objects (%) [1]: 3%
- Population Membrane Permeable-Phenotype (%) [1]: 9%
- Population Mitochondria Different-Phenotype (%) [1]: 9%
- Population Mitotic Cells (%) [1]: 30%
- Population Normal (%) [1]: 96%
- Population Pyknosed Nuclei (%) [1]: 11%
- Population Tubulin-Different-Phenotype (%) [1]: 7%
- Total Cell Count [1]: 230
- Population Apoptotic (%) [2]: 84%
- Population Fragmented Nuclei (%) [2]: 8%
- Population Healthy Nuclei (%) [2]: 82%
- Population Membrane Permeable-Phenotype (%) [2]: 14%
- Population Mitochondria Different-Phenotype (%) [2]: 10%
- Population Mitotic Cells (%) [2]: 15%
- Population Pyknosed Nuclei (%) [2]: 8%
- Population Tubulin-Different-Phenotype (%) [2]: 11%
- Total Cell Count [2]: 150
- Population Apoptotic (%) [3]: 59%
- Population Fragmented Nuclei (%) [3]: 34%
- Population Healthy Nuclei (%) [3]: 49%
- Population Hoechst High Intensity Objects (%) [3]: 5%
- Population Membrane Permeable-Phenotype (%) [3]: 79%
- Population Mitochondria Different-Phenotype (%) [3]: 42%
- Population Mitotic Cells (%) [3]: 40%
- Population Normal (%) [3]: 94%
- Population Pyknosed Nuclei (%) [3]: 16%
- Population Tubulin-Different-Phenotype (%) [3]: 85%
- Total Cell Count [3]: 203
- Population Apoptotic (%) [4]: 47%
- Population Fragmented Nuclei (%) [4]: 13%
- Population Healthy Nuclei (%) [4]: 69%
- Population Membrane Permeable-Phenotype (%) [4]: 63%
- Population Mitochondria Different-Phenotype (%) [4]: 55%
- Population Mitotic Cells (%) [4]: 52%
- Population Tubulin-Different-Phenotype (%) [4]: 77%
- Total Cell Count [4]: 119
- Population Apoptotic (%) [5]: 86%
- Population Fragmented Nuclei (%) [5]: 26%
- Population Healthy Nuclei (%) [5]: 64%
- Population Hoechst High Intensity Objects (%) [5]: 1%
- Population Membrane Permeable-Phenotype (%) [5]: 9%
- Population Mitochondria Different-Phenotype (%) [5]: 9%
- Population Mitotic Cells (%) [5]: 13%
- Population Normal (%) [5]: 98%
- Population Pyknosed Nuclei (%) [5]: 8%
- Population Tubulin-Different-Phenotype (%) [5]: 4%
- Total Cell Count [5]: 257
- Population Apoptotic (%) [6]: 57%
- Population Fragmented Nuclei (%) [6]: 14%
- Population Healthy Nuclei (%) [6]: 81%
- Population Hoechst High Intensity Objects (%) [6]: 4%
- Population Membrane Permeable-Phenotype (%) [6]: 11%
- Population Mitochondria Different-Phenotype (%) [6]: 13%
- Population Mitotic Cells (%) [6]: 42%
- Population Normal (%) [6]: 95%
- Population Pyknosed Nuclei (%) [6]: 4%
- Population Tubulin-Different-Phenotype (%) [6]: 7%
- Total Cell Count [6]: 171
- Population Apoptotic (%) [7]: 59%
- Population Fragmented Nuclei (%) [7]: 30%
- Population Healthy Nuclei (%) [7]: 50%
- Population Hoechst High Intensity Objects (%) [7]: 4%
- Population Membrane Permeable-Phenotype (%) [7]: 65%
- Population Mitochondria Different-Phenotype (%) [7]: 63%
- Population Mitotic Cells (%) [7]: 40%
- Population Normal (%) [7]: 95%
- Population Pyknosed Nuclei (%) [7]: 18%
- Population Tubulin-Different-Phenotype (%) [7]: 75%
- Total Cell Count [7]: 207
- Population Apoptotic (%) [8]: 66%
- Population Fragmented Nuclei (%) [8]: 14%
- Population Healthy Nuclei (%) [8]: 67%
- Population Membrane Permeable-Phenotype (%) [8]: 54%
- Population Mitochondria Different-Phenotype (%) [8]: 67%
- Population Mitotic Cells (%) [8]: 33%
- Population Tubulin-Different-Phenotype (%) [8]: 66%
- Total Cell Count [8]: 119
- Population Apoptotic (%) [9]: 87%
- Population Fragmented Nuclei (%) [9]: 24%
- Population Healthy Nuclei (%) [9]: 64%
- Population Hoechst High Intensity Objects (%) [9]: 1%
- Population Membrane Permeable-Phenotype (%) [9]: 9%
- Population Mitochondria Different-Phenotype (%) [9]: 6%
- Population Mitotic Cells (%) [9]: 12%
- Population Normal (%) [9]: 98%
- Population Pyknosed Nuclei (%) [9]: 11%
- Population Tubulin-Different-Phenotype (%) [9]: 5%
- Total Cell Count [9]: 378
- Population Apoptotic (%) [10]: 95%
- Population Fragmented Nuclei (%) [10]: 10%
- Population Healthy Nuclei (%) [10]: 79%
- Population Hoechst High Intensity Objects (%) [10]: 3%
- Population Membrane Permeable-Phenotype (%) [10]: 13%
- Population Mitochondria Different-Phenotype (%) [10]: 11%
- Population Mitotic Cells (%) [10]: 5%
- Population Normal (%) [10]: 96%
- Population Pyknosed Nuclei (%) [10]: 10%
- Total Cell Count [10]: 206
- Population Apoptotic (%) [11]: 75%
- Population Fragmented Nuclei (%) [11]: 32%
- Population Healthy Nuclei (%) [11]: 37%
- Population Hoechst High Intensity Objects (%) [11]: 5%
- Population Membrane Permeable-Phenotype (%) [11]: 49%
- Population Mitochondria Different-Phenotype (%) [11]: 40%
- Population Mitotic Cells (%) [11]: 25%
- Population Normal (%) [11]: 94%
- Population Pyknosed Nuclei (%) [11]: 29%
- Population Tubulin-Different-Phenotype (%) [11]: 44%
- Total Cell Count [11]: 232
- Population Apoptotic (%) [12]: 92%
- Population Fragmented Nuclei (%) [12]: 18%
- Population Healthy Nuclei (%) [12]: 58%
- Population Hoechst High Intensity Objects (%) [12]: 12%
- Population Membrane Permeable-Phenotype (%) [12]: 60%
- Population Mitochondria Different-Phenotype (%) [12]: 52%
- Population Mitotic Cells (%) [12]: 7%
- Population Normal (%) [12]: 87%
- Population Pyknosed Nuclei (%) [12]: 23%
- Population Tubulin-Different-Phenotype (%) [12]: 57%
- Total Cell Count [12]: 137
